Compound activity: PubChem, The Scripps Research Institute Molecular Screening Center
An excerpt weighted towards active compounds, which were near 2.3% of everything screened.
OXTR agonist: human OXTR agonists, primary screen, fluorescence, CHO-OTR cells, Fluo-8 calcium; Fluo-8 calcium fluorescence; normalized: DMSO 0%, oxytocin 100%; Oxytocin receptor (Homo sapiens), P30559; 320,000 compounds, 0.32% hits; activation, % at 3 µM;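 active means activation above the mean of all tested compounds plus 3 SD, cutoff set per screening run, cut at about 20% in these data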;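 further: peak over basal fluorescence ratio from a 100 s FLIPR kinetic read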
OXTR potentiator: human OXTR potentiators, primary screen, fluorescence, CHO-OTR cells, Fluo-8 calcium; Oxytocin receptor (Homo sapiens), P30559; Fluo-8 calcium fluorescence, potentiator mode; 0% = oxytocin EC15, 100% = EC100; activation, % at 3 µM; 320,000 compounds, 0.061% hits;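 active means activation above that plate's cutoff, the mean activation of tested compounds plus 3 SD, cut at about 6.6% in these data, passing the limit was not always enough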;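 further: 100% uses oxytocin at 75 nM as the full agonist control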
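assay system = CHO-OTR cells, human receptor | schedule = compound 6 min at room temperature before oxytocin, 100 s read | detection = Fluo-8 intracellular calcium fluorescence, ex 470-495, em 515-575 nm | evaluation = normalized max/min fluorescence ratio, % activation | control set = EC15 oxytocin alone as 0%, 75 nM oxytocin (EC100) as 100%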
TAAR1 ag: human TAAR1 agonists, primary screen, Fluo-8 calcium fluorescence, CHO RD-HGA16 cells | Trace amine-associated receptor 1 (Homo sapiens), Q96RJ0 | vehicle wells 0%, saturating PEA agonist 100% | activation, % at 3 µM | 360,000 compounds, 0.99% hits;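 active means activation above the mean activation of all test compounds in the run plus 3 SD, cut at about 38% in these data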
Target sequence (Q96RJ0 whole entry, looked up): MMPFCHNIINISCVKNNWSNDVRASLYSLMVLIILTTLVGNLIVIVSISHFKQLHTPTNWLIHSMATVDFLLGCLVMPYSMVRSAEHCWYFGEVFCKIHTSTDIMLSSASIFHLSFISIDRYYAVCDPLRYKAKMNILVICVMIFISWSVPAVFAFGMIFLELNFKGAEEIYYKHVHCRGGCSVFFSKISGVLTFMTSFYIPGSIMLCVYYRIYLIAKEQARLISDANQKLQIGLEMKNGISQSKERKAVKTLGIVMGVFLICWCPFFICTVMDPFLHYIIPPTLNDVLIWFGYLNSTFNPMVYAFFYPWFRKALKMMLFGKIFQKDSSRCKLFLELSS
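Benchmarks: low control DMSO, high control PEA (EC100); System: CHO RD-HGA16 cells carrying human TAAR1 plus Gα16; Detection: Fluo-8 fluorescence, 5 s baseline then 140 s kinetic read; Schedule: 17-24 h plating, Fluo-8 75 min 37 °C, 30 min RT; Read-out basis: % activation from peak over basal fluorescence ratio, DMSO-to-PEA scaled.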
TAAR1 antagonist: human TAAR1 antagonists, primary screen, Fluo-8 calcium fluorescence, CHO RD-HGA16 cells. Trace amine-associated receptor 1 (Homo sapiens), Q96RJ0. antagonist. inhibition, % at 3 µM. 360,000 compounds, 1.5% hits;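 active means inhibition above a per-plate cutoff, the mean inhibition of test compounds on that plate plus 3 SD, cut at about 49% in these data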;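 further: 0% = DMSO plus EC80 beta-PEA response and 100% = DMSO alone without agonist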
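Test system: CHO RD-HGA16 cells bearing hTAAR1 | Reagent: β-PEA, EC80 | Compound dosing: 3 µM, single point | Schedule: Dye loading 75 min at 37 °C, then 30 min room temperature | Signal: Calcium fluorescence with Fluo-8 | Evaluation: Percent inhibition of PEA-evoked calcium signal, max/basal emission ratio | Control set: DMSO-only wells and EC80 β-PEA-stimulated wells | Repeats: Singlicate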
V1aR counter: agonists of human V1a receptor, primary screen, counter-screen for OXTR agonist project, fluorescence, CHO-V1R cells | Vasopressin V1a receptor (Homo sapiens), P37288 | Fluo-8 calcium fluorescence, agonist mode; 0% DMSO, 100% 3 nM vasopressin | activation, % at 3 µM | 320,000 compounds, 0.25% hits | AID 2797, 2010;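 active means activation above the mean activation of all tested compounds plus 3 SD, per screening run, cut at about 20% in these data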;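 further: signal is peak over basal fluorescence ratio across a 100 second FLIPR read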
Target sequence (P37288 whole entry, looked up): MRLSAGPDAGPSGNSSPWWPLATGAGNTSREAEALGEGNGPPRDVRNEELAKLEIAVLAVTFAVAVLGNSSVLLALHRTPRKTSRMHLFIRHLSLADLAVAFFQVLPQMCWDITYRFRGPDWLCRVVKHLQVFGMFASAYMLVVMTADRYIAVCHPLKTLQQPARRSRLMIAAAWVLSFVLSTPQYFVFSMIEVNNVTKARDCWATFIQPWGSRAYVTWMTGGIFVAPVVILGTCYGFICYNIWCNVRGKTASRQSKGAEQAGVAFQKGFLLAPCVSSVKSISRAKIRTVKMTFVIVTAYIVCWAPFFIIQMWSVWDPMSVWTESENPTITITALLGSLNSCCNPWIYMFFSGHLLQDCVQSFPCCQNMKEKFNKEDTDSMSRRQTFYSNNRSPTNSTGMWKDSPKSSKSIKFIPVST
TAAR1 nonsel count: nonselective antagonists in TAAR1 counter-screen cells, counter-screen for hTAAR1 antagonist project, cell-based, fluorescence, calcium; AID 651780, 2012; shares compounds with TAAR1 antagonist; inhibition, % at 3 µM; counterscreen cell line, antagonist mode; 2,400 compounds, 77% hits; in the data active means inhibition above about 22%;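 further: CHO-Ga16 host cells stimulated with ATP at an EC80 level; 0% = agonist EC80 plus vehicle and 100% = vehicle without agonist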
TAAR1 ant conf: human TAAR1 antagonists, retest of hits, confirmation, cell-based, fluorescence | shares compounds with TAAR1 antagonist | TAAR1-expressing cells, fluorescence antagonist read-out | inhibition, % at 3 µM | 2,400 compounds, 40% hits | AID 651785, 2012; in the data active means inhibition above about 49%;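 further: CHO-Ga16 host cells challenged with agonist PEA near its EC80; 0% = agonist at EC80 plus vehicle and 100% = vehicle with no agonist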
Ga16 nonsel ag: calcium activation in Ga16-expressing cells, counter-screen for TAAR1 antagonist project, cell-based, fluorescence | shares compounds with TAAR1 antagonist | 2,400 compounds, 18% hits | activation, % at 3 µM | agonist counterscreen; in the data active means activation above about 12%;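 further: 0% = vehicle wells and 100% = saturating stimulus response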
TAAR1 ag counter: TAAR1 activation by candidate antagonists – cell-based, fluorescence, counter-screen for TAAR1 antagonist project; shares compounds with TAAR1 antagonist; hTAAR1 cell line, agonist mode; activation, % at 3 µM; 2,400 compounds, 2% hits; AID 651955, 2012; in the data active means activation above about 37%;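 further: CHO cells stably expressing TAAR1 with calcium dye readout; 0% = DMSO vehicle and 100% = full agonist response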
Active calls of the source: *; / = no result shown.

SMILES | OXTR agonist | OXTR potentiator | TAAR1 ag | TAAR1 antagonist | V1aR counter | TAAR1 nonsel count | TAAR1 ant conf | Ga16 nonsel ag | TAAR1 ag counter
CCOC(=O)c1c(C)[nH]c(C(=O)COC(=O)C2(C)CC2(Cl)Cl)c1C (centres undefined) | 2 | -22 | 15 | 71* | 6 | 45* | 74* | 11 | 14
CCOC(=O)c1sc(NC(=O)CN2C(=O)NC3(CCCCCCC3)C2=O)c(C(=O)OCC)c1C | 0 | 5 | 0 | -19 | 0 | / | / | / | /
COc1ccccc1S(=O)(=O)Cc1ccc(C(=O)N2CCN(c3cccc(Cl)c3)CC2)o1 | 5 | -7 | 25 | 65* | 8 | 40* | 61* | 13* | 12
COc1ccc(S(=O)(=O)Nc2ccc(S(=O)(=O)N3CCCC3)cc2)cc1 | 0 | -5 | 6 | 3 | 0 | / | / | / | /
CN(Cc1ccccc1)C(=O)c1[nH]cnc1C(=O)NC1CCN(C(=O)OC(C)(C)C)CC1 | 1 | -8 | 11 | 21 | 1 | / | / | / | /
C[C@@H]1CN([C@H](C)CO)C(=O)c2cc(NC(=O)Nc3ccc(F)cc3)ccc2O[C@@H](C)CCCCO[C@@H]1CN(C)C(=O)CCCN(C)C | / | / | 4 | -14 | / | / | / | / | /
O=C(c1cc(-c2cccs2)nc2ccccc12)N1CCN(S(=O)(=O)c2cccc(F)c2)CC1 | 1 | -5 | 15 | 52* | 0 | 34* | 46 | 11 | 12
CCc1nc2ccc(C(=O)Nc3ccc(OC)c(OC)c3)cn2c1N(C)Cc1ccc(OC)cc1 | / | / | 3 | 43 | / | / | / | / | /
CCCCn1c(O)c(N=NC(=O)c2ccco2)c2ccccc21 | -3 | -7 | 12 | 52* | 0 | 15 | 37 | 7 | 13
CCCCCCCCCCCCN1CCSCCS1(=O)=O | / | / | 4 | -20 | / | / | / | / | /
COC(=O)c1cccc(NC(=O)c2ccc3c(c2)C(=O)N(C(C)(C)C)C3=O)c1 | -2 | -12 | 11 | 65* | 2 | 38* | 63* | 9 | 6
COc1ccccc1CNC(=O)COC(=O)c1cccnc1SCC(=O)NCc1ccccc1OC | -2 | -13 | 13 | 75* | 4 | 31* | 51* | 8 | 6
CCCCNc1c(-c2ccc(OC)c(SC3CCCCC3)c2)nc2cc(C)ccn12 | -2 | -10 | 9 | 84* | -1 | 40* | 49* | 4 | 10
CC(=O)c1ccc(N2CCN(C(=O)c3cc(-c4ccncc4)nc4ccc(Cl)cc34)CC2)cc1 | 2 | -5 | 11 | 48 | 3 | / | / | / | /
COc1ccc(S(=O)(=O)Cc2ccc(C(=O)N3CCN(c4cccc(C)c4)C(C)C3)o2)cc1 (centres undefined) | 1 | -8 | 4 | 59* | 3 | 31* | 38 | 10 | 9
Cc1ccc(/C([O-])=C(/C(=S)NCc2ccc3c(c2)OCO3)[n+]2ccc(N(C)C)cc2)c(C)c1 | -1 | -2 | 8 | 4 | 0 | / | / | / | /
Cc1ccc(C23CC4CC(CC(CN)(C4)C2)C3)cc1 | / | / | 10 | 12 | / | / | / | / | /
CC(=O)c1ccccc1OCCOc1ncnc2sccc12 | 0 | -1 | 3 | 16 | 1 | / | / | / | /
CCCCNc1c(-c2ccc(OC)c(Sc3ccc(OC)cc3)c2)nc2cnccn12 | -1 | -3 | 11 | 75* | 1 | 23* | 57* | 4 | 8
CCOC(=O)c1cc(-c2nnc(SCC(=O)Nc3ccc(F)cc3)o2)c(C)nc1C | -1 | -2 | 9 | 54* | 1 | 18 | 31 | 5 | 3
O=C(CN1CCN(S(=O)(=O)c2ccccc2F)CC1)Nc1ccccc1C(=O)c1ccccc1 | -2 | -10 | 8 | 3 | 0 | / | / | / | /
O=C(Cc1cccs1)NCCS(=O)(=O)N1CCN(c2cccc(Cl)c2)CC1 | 2 | -8 | 0 | -7 | 2 | / | / | / | /
COc1ccc(N2CCN(C(=O)c3ccc(CS(=O)(=O)c4ccccc4C)o3)CC2)cc1 | 5 | -5 | 18 | 52* | 4 | 27* | 46 | 11 | 27
CSc1ccccc1NC(=O)N1CCCC(C(=O)c2ccc3c(c2)OCO3)C1 (centres undefined) | -2 | -13 | 1 | -17 | -1 | / | / | / | /
CN(CC(=O)Nc1sccc1C#N)S(=O)(=O)c1ccc(F)cc1 | / | / | 2 | -3 | / | / | / | / | /
SMILES | OXTR agonist | OXTR potentiator | TAAR1 ag | TAAR1 antagonist | V1aR counter | TAAR1 nonsel count | TAAR1 ant conf | Ga16 nonsel ag | TAAR1 ag counter
CC(C)(C)NS(=O)(=O)c1ccc(CCC(=O)Nc2cc(Cl)ccc2Oc2ccccc2)cc1 | 1 | -19 | 4 | 28 | 3 | / | / | / | /
Cc1cccc(NC(=O)COC(=O)c2ccc(S(=O)(=O)N3CCCC3)cc2)c1 | / | / | 4 | -9 | / | / | / | / | /
N#C/C(=C\c1ccc([N+](=O)[O-])o1)c1nc2ccccc2[nH]1 | 1 | -11 | 17 | 66* | 3 | 49* | 61* | 20* | 25
COc1ccc(CCN2C(=O)CC(C(N)=O)SC2=Nc2ccc(F)cc2)cc1OC (centres undefined) | 1 | -8 | 4 | -15 | 0 | / | / | / | /
O=C(/C=C/c1ccccc1)Nc1ccc(N2CCCCC2)cc1 | 18 | -11 | 23 | 69* | 9 | 30* | 65* | 28* | 61*
CC(=O)c1ccc(OCC(=O)Nc2ccc3c(c2)CCC3)cc1 | -1 | 2 | 0 | 84* | -1 | 1 | -1 | 9 | 13
N#Cc1ccc(-c2ccc(OCC(=O)NN=Cc3ccncc3)cc2)cc1 | 9 | -9 | 14 | 54* | 10 | 26* | 53* | 13* | 14
COc1cc(/C=N/NC(=O)c2ccccn2)ccc1OC(=O)c1ccccc1Br | 1 | -12 | 7 | 70* | 2 | 35* | 53* | 9 | 5
O=C(CNC(=O)c1[nH]cnc1C(=O)NC(c1ccccc1)c1ccccc1)OCc1ccccc1 | 0 | -8 | 10 | 68* | 1 | 26* | 42 | 4 | 1
